High-throughput results from PubChem BioAssay.
In the library only some 3.5% were active in any assay of this set; here they are far more common.
MITF act = MITF TRPM1 promoter activation in melanoma cells. 300,000 compounds, 0.75% hits. AID 588334. activation, % at 12.5 µM. SK-MEL-5 TRPM1-promoter luciferase, 24 h; % of positive control, neutral wells = 0;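 active = mean activation of at least 80% with every replicate also reaching 80%; inconclusive = mean reaches 80% but some replicate falls short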
ERAP1 inh = ERAP1 (human) enzyme inhibition; recombinant ERAP1, Leu-AMC fluorescence, 60 min; inhibition, % at 10.7 µM; 340,000 compounds, 0.15% hits; AID 652197;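 active = mean replicate inhibition of at least 30%, or all replicates individually reaching that 30% level; inactive = mean below 30% and not every replicate reaching it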
Target sequence (Q9NZ08 whole entry, looked up): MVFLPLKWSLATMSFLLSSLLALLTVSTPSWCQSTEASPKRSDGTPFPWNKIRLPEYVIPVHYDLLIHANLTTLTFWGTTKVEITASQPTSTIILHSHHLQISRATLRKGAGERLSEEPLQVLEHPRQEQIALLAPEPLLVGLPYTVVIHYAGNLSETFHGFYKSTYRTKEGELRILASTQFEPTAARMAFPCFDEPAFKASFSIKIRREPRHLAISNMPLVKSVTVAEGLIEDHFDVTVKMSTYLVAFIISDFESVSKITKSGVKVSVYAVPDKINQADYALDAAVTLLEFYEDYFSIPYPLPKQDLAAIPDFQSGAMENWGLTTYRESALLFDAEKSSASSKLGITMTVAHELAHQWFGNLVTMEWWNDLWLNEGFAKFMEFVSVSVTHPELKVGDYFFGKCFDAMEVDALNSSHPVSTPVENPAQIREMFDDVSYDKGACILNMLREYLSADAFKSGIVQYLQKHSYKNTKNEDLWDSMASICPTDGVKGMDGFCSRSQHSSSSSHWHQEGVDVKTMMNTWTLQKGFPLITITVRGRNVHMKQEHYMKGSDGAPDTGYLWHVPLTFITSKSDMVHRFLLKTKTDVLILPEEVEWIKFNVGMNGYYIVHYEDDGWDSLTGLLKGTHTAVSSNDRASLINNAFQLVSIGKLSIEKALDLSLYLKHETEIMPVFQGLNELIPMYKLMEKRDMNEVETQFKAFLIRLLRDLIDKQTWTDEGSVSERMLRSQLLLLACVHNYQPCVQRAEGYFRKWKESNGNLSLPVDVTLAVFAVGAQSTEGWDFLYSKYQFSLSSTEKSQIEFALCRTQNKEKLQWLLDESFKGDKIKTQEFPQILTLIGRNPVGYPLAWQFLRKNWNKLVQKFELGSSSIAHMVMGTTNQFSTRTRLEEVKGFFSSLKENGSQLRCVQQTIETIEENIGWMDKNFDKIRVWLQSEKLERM
Cneo AK release = Cryptococcus neoformans lysis via adenylate kinase release. lysis activity, % at 15 µM. C. neoformans lysis, adenylate kinase release luminescence, 4 h; normalised: neutral wells 0, clomiphene wells 100. 360,000 compounds, 0.2% hits;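 active = mean lysis activity across replicates of at least 80%, whatever share of replicates individually reach that level; inactive = mean lysis activity below 80%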
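Material – log-phase Cryptococcus neoformans yeast cells · Input – 5 × 10^6 yeast cells/mL · Medium – fresh YPD growth medium · Doses – single compound concentration per well · Timing – static 4 h at 37 °C with compound, 1 h detection · Detection – adenylate kinase release luminescence · Read-out – signal increase indicating cell lysis · Control set – Clomiphene as positive lysis control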
esBAF inh = inhibitors of esBAF chromatin remodeling in mouse ES cells. AID 602393. reporter increase, % at 12.5 µM. 350,000 compounds, 2% hits. Bmi1-luciferase knock-in reporter, 24 h; 100% = twice the neutral-well signal; in the data active = activation above about 40%; inconclusive = no clear call, values can overlap the other calls;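 also: a rise in the Bmi1 reporter signal indicates esBAF inhibition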
Env fusion inh = inhibitors of HIV Env-mediated cell fusion; HeLa-JRFL Env/CEM21 cell fusion, luciferase; inhibition, % at 12.3 µM; 360,000 compounds, 1.1% hits; AID 651610;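 active = mean replicate inhibition score of at least 50 and every replicate individually at or above 50; inconclusive = only one of the two criteria met; inactive = mean below 50 and not all replicates reaching 50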
Wnt act = activators of Wnt/beta-catenin signaling | activation, % at 9.35 µM | Wnt/beta-catenin reporter cell assay, activator, plate reader | AID 743398 | 300,000 compounds, 1.2% hits; in the data active = activation above about 30%, passing the limit was not always enough; inconclusive = no clear call, values can overlap the other calls
Numbers stand for hits; [ ] = remark or other dose.

How did COc1cccc(-c2cc(C(=O)N3CCCCCC3)no2)c1 do in these assays?
ERAP1 inh: inactive; Cneo AK release: inactive; esBAF inh: inactive; Env fusion inh: inactive; Wnt act: 41

Results for O=C(Cc1ccccc1)N1CCC(c2ccccc2)C1 (stereo unspecified) ?
MITF act: inactive; ERAP1 inh: inactive; esBAF inh: 46.3; Env fusion inh: inactive; Wnt act: inactive

How did C[C@@H]1CN([C@H](C)CO)S(=O)(=O)c2ccc(C3=CCCCC3)cc2O[C@@H]1CN(C)C(=O)c1ccccc1 do in these assays?
ERAP1 inh: inactive; Cneo AK release: inactive; esBAF inh: inactive; Env fusion inh: inactive

How did CCOC(=O)c1[nH]nc(C(=O)c2ccc(Br)cc2)c1O do in these assays?
Cneo AK release: inactive; esBAF inh: 54; Env fusion inh: inactive

How did Cn1nccc1C(=O)N/N=C/c1cccnc1 do in these assays?
MITF act: inactive; ERAP1 inh: inactive; Cneo AK release: inactive; esBAF inh: inactive; Env fusion inh: inactive; Wnt act: inactive

How did O=C(Cn1cnc2ccccc21)c1ccccc1 do in these assays?
ERAP1 inh: inactive; Cneo AK release: inactive; esBAF inh: inactive; Env fusion inh: inactive; Wnt act: inactive

How did Cc1cc(N(C)C)ccc1N=Nc1ccc2ncccc2c1 do in these assays?
MITF act: inactive; ERAP1 inh: inactive; Cneo AK release: inactive; esBAF inh: inactive; Env fusion inh: inactive; Wnt act: 42

How did CCOc1ccc(NC(=O)c2ccc(Br)o2)c([N+](=O)[O-])c1 do in these assays?
MITF act: inactive; Cneo AK release: inactive; esBAF inh: 50; Env fusion inh: inactive; Wnt act: inactive

What do the screens show for `CCCN1[C@@H]2c3ccc(-c4ccc(F)cc4)c(=O)n3C[C@H]1[C@H](CO)[C@H]2C(=O)NCC`?
ERAP1 inh: inactive

How did N#C[C@H]1[C@H](c2ccccc2)[C@H](CO)N1C(=O)CCN1CCCCC1 do in these assays?
ERAP1 inh: inactive; Cneo AK release: inactive; esBAF inh: inactive

What do the screens show for `Cc1ccc(C2CC(=O)c3cnc(N4CCc5ccccc5C4)nc3C2)cc1` (stereo unspecified)?
MITF act: inactive; Cneo AK release: inactive; esBAF inh: inactive; Env fusion inh: 68

What do the screens show for `O=C(NCC[C@@H]1CC[C@H](NC(=O)c2cccnc2)[C@@H](CO)O1)Nc1ccc(C(F)(F)F)cc1`?
ERAP1 inh: inactive; Cneo AK release: inactive; esBAF inh: inactive; Env fusion inh: inactive

What do the screens show for `O=C(C[C@@H]1CC[C@H]2[C@@H](COC[C@@H](O)CN2Cc2cccc(C(F)(F)F)c2)O1)NCCc1ccccc1`?
ERAP1 inh: inactive; Cneo AK release: inactive; esBAF inh: inactive

What do the screens show for `C[N+]1(CC(=O)OCCCc2ccccc2)CCCC1`?
MITF act: inactive; ERAP1 inh: 77; Env fusion inh: inactive; Wnt act: inactive

Results for C[C@@H]1CN([C@@H](C)CO)C(=O)Cc2cc(NS(=O)(=O)c3ccc(Cl)cc3)ccc2O[C@H]1CN(C)Cc1ccc(Cl)c(Cl)c1 ?
ERAP1 inh: inactive; Cneo AK release: inactive; esBAF inh: inactive; Env fusion inh: 83[16.7 µM]

Results for CSc1cccc(CNC(=O)C2CCC(=O)N(CCc3ccccn3)C2)c1 (stereo unspecified) ?
MITF act: inactive; ERAP1 inh: inactive; Cneo AK release: inactive; esBAF inh: inactive; Env fusion inh: inactive; Wnt act: inactive

Results for CC[N+](C)(CC)CCC(c1ccccc1)C1CCCCC1 (stereo unspecified) ?
ERAP1 inh: 109; Cneo AK release: inactive; esBAF inh: inactive; Env fusion inh: inactive; Wnt act: inactive

How did CC(=O)N/N=C\c1cccc(OC/C=C/c2ccccc2)c1 do in these assays?
MITF act: inactive; ERAP1 inh: inactive; Cneo AK release: inactive; esBAF inh: inactive; Env fusion inh: inactive; Wnt act: inactive

What do the screens show for `NC(=S)c1ccc(OCCCc2ccccc2)cc1`?
ERAP1 inh: inactive; Cneo AK release: inactive; esBAF inh: 71; Env fusion inh: 70; Wnt act: 37

What do the screens show for `CC(C)NC(=O)N(C)C[C@H]1Oc2cc(C#C[C@@H](C)O)ccc2S(=O)(=O)N([C@@H](C)CO)C[C@H]1C`?
ERAP1 inh: inactive; Cneo AK release: inactive; esBAF inh: inactive

Results for NC(=O)c1c(NC(=O)c2ccc([N+](=O)[O-])o2)sc2c1CCCC2 ?
MITF act: inactive; ERAP1 inh: inactive; Cneo AK release: inactive; Env fusion inh: inactive; Wnt act: inactive

Results for C[C@@H]1CN([C@H](C)CO)C(=O)c2cc(NC(=O)Nc3cccc4ccccc34)ccc2O[C@@H](C)CCCCO[C@@H]1CN(C)S(=O)(=O)c1ccc(F)cc1 ?
ERAP1 inh: inactive; Cneo AK release: inactive; esBAF inh: inactive; Env fusion inh: inactive

How did Cc1cc(C(=O)Nc2cccc3c2O[C@H](CN(C)CC2CC2)[C@H](C)CN([C@H](C)CO)C3=O)n(C)n1 do in these assays?
ERAP1 inh: inactive; Cneo AK release: inactive; esBAF inh: inactive; Env fusion inh: inactive

How did Oc1c(C2=NCCNC(C(F)(F)F)=C2)ccc2ccccc12 do in these assays?
MITF act: 87; ERAP1 inh: inactive; Env fusion inh: inactive; Wnt act: inactive

How did C[C@@H]1CN([C@@H](C)CO)C(=O)c2cc(NC(=O)CCC(F)(F)F)ccc2O[C@@H]1CN(C)S(=O)(=O)c1ccc(Cl)cc1 do in these assays?
ERAP1 inh: inactive; Cneo AK release: inactive; esBAF inh: inactive

How did CCOC(=O)c1cnc(-n2nc(C)cc2C)nc1N(C)C do in these assays?
MITF act: inactive; Cneo AK release: inactive; esBAF inh: 44.1; Env fusion inh: inactive; Wnt act: inactive

What do the screens show for `CCC(C)C(=O)Nc1ccc(S(=O)(=O)N2CCCC2)cc1` (stereo unspecified)?
MITF act: inactive; ERAP1 inh: inactive; Cneo AK release: inactive; esBAF inh: inactive; Env fusion inh: inactive; Wnt act: inactive

How did CC(=O)c1c(C)nc(Nc2nc3ccccc3s2)nc1C do in these assays?
ERAP1 inh: inactive; Cneo AK release: inactive; Env fusion inh: inactive; Wnt act: 38.1

Results for COc1ccccc1C(=O)Nc1ccc2c(c1)OC[C@H](C)N(C(C)=O)C[C@H](C)[C@H](OC)CN(C)C2=O ?
Cneo AK release: 101; esBAF inh: inactive; Env fusion inh: 60[16.7 µM]

What do the screens show for `C[C@H]1CN([C@@H](C)CO)C(=O)c2cccc(NC(=O)Nc3cccc4ccccc34)c2O[C@H]1CN(C)C(=O)NC1CCCCC1`?
ERAP1 inh: inactive; Cneo AK release: inactive; esBAF inh: inactive; Env fusion inh: inactive

What do the screens show for `Cc1noc(C)c1S(=O)(=O)N(C)C[C@@H]1OCCCC[C@@H](C)Oc2ccc(NC(=O)NC(C)C)cc2C(=O)N([C@H](C)CO)C[C@H]1C`?
ERAP1 inh: inactive; Cneo AK release: inactive; esBAF inh: inactive; Env fusion inh: inactive
